# Test results as given in ChEMBL document CHEMBL1142382, “Synthesis and biological activity of a 3,4,5-trimethoxybenzoyl ester analogue of epicatechin-3-gallate” (J Med Chem, 2008).
# Calls of active or inactive are those of the source. The rule behind the calls is not given here.
# Legend:
# Caco-2 [1] = assay: Growth inhibition of human Caco-2 cells at 25 uM after 6 days; format: functional, cell-based
# Summary of the method: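 Caco-2 cells treated 6 days with 25 μM compound; MTT viability expressed as percent of untreated control (100%); mean of three independent experiments ± SD.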
# [2] = Antioxidant activity assessed as ABTS radical scavenging activity; format: functional
# Summary of the method: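 ABTS radical cation generated from ABTS (150 μM) with H2O2 (75 μM) and HRP (0.25 μM) in citrate-phosphate pH 4.5, diluted in 5 mM PBS pH 7.4 to A734 0.70, pre-warmed 30 °C. Compounds in PBS (50 μM stock) at four concentrations within the Trolox dose-response range, triplicates; A734 read 1 min after mixing; TEAC derived from Trolox curve.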
# [3] = molecular target: T1, Dihydrofolate reductase (Homo sapiens) (UniProt P00374); assay: Dissociation constant for binding to free human recombinant DHFR by fluorescence titration
# T1 sequence (whole entry): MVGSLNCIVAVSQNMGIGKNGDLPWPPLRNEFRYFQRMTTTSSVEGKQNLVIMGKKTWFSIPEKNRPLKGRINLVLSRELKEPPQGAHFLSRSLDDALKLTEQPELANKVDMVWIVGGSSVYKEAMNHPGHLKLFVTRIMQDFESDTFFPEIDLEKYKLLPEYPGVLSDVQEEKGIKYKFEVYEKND
# [4] = Prooxidant activity assessed as enhancement of NADPH oxidation at 50 uM; format: functional
# Summary of the method: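 Rate of NADPH (0.1 mM) oxidation measured with 50 μM catechin in sodium-phosphate buffer, pH 7.4, 37 °C. Read-out is the fall in NADPH absorbance at 340 nm. Runs were done with and without bovine liver SOD at 10 μg/mL.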
# [5] = molecular target: T1, Dihydrofolate reductase (Homo sapiens); assay: Inhibition of human recombinant DHFR at 100 uM
# Summary of the method: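 Recombinant human DHFR activity at 25 °C followed as drop in NADPH/DHF absorbance at 340 nm in Mes 0.025 M, sodium acetate 0.025 M, Tris 0.05 M, NaCl 0.1 M, pH 7.4, with 1 mM ascorbic acid; reaction started with enzyme; compounds at 100 μM; activity relative to no-compound control, mean of five experiments.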
# SK-MEL-28 [6] = assay: Antiproliferative activity against human SkMel28 cells after 6 days by MTT assay; format: functional, cell-based; conditions: SK-MEL-28, 144 h
# Summary of the method: (§1)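 ATCC lines kept in medium with 10% FCS and antibiotics; plated at 1000 cells/well, grown to 50-60% confluence, then exposed for 6 days. Viability by MTT, formazan read at 570 nm; IC50 derived.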
# [7] = Antiproliferative activity against human H1264 cells after 6 days by MTT assay; format: functional, cell-based; conditions: H1264, 144 h; summary of the method: as §1
# Caco-2 [8] = assay: Antiproliferative activity against human Caco-2 cells after 6 days by MTT assay; format: functional, cell-based; conditions: Caco-2, 144 h; summary of the method: as §1
# MCF7 = assay: Antiproliferative activity against human MCF7 cells after 6 days by MTT assay; format: functional, cell-based; conditions: MCF7, 144 h; summary of the method: as §1
# SK-MEL-28 [9] = assay: Growth inhibition of human SkMel28 cells at 20 uM after 6 days; format: functional, cell-based
# SK-MEL-28 [10] = assay: Down regulation of DHFR mRNA expression in human SkMel28 cells at 20 uM after 24 hrs; format: functional, cell-based
# Summary of the method: (§2)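 SkMel-28 cells treated and mRNA quantified by SYBR Green real-time PCR (95 °C 15 min; 40-50 cycles 94 °C 30 s, 55 °C 30 s, 72 °C 1 min), triplicate reactions, at least two independent experiments; melting-curve specificity check; expression relative to normal human epidermal melanocytes.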
# SK-MEL-28 [11] = assay: Down regulation of thymidylate synthase mRNA expression in human SkMel28 cells at 20 uM after 24 hrs; format: functional, cell-based; summary of the method: as §2
# SK-MEL-28 [12] = assay: Down regulation of methyltetrahydrofolate reductase mRNA expression in human SkMel28 cells at 20 uM after 24 hrs; format: functional, cell-based; summary of the method: as §2
# [13] = Stability in human HT29 cells assessed as half life; format: ADME, cell-based; conditions: HT-29 cells
Molecule,Activity (Caco-2 [1]),Activity [2],Kd [3],Activity [4],Activity [5],other results
O=C(O[C@@H]1Cc2c(O)cc(O)cc2O[C@@H]1c1ccc(O)c(O)c1)c1cc(O)c(O)c(O)c1,Active,4.9 mM,1780 nM,–,–,–
Oc1cc(O)c2c(c1)O[C@H](c1cc(O)c(O)c(O)c1)[C@H](O)C2,–,–,–,Active,inactive,–
VITAMIN E,–,1 mM,–,–,–,–
Oc1cc(O)c2c(c1)O[C@H](c1ccc(O)c(O)c1)[C@H](O)C2,–,–,–,–,inactive,–
COc1cc(C(=O)O[C@@H]2Cc3c(O)cc(O)cc3O[C@@H]2c2ccc(O)c(O)c2)cc(OC)c1OC,Active,1.9 mM,2100 nM,–,–,IC50 (SK-MEL-28 [6]): 2900 nM; IC50 [7]: 18000 nM; IC50 (Caco-2 [8]): 33000 nM; IC50 (MCF7): 80000 nM; Activity (SK-MEL-28 [9]): Active; Activity (SK-MEL-28 [10]): Active; Activity (SK-MEL-28 [11]): Active; Activity (SK-MEL-28 [12]): Active
O=C(O[C@@H]1Cc2c(O)cc(O)cc2O[C@@H]1c1cc(O)c(O)c(O)c1)c1cc(O)c(O)c(O)c1 [EPIGALOCATECHIN GALLATE],Active,4.8 mM,920 nM,Active,–,half-life [13]: < 2 h
